Data reported in publication PMC7913687 (Nucleic Acids Research, 2021).
One block for each compound: values may come before it.

Experiments:
[1] = tested on: t^6A formation by TsaC, TsaB, TsaD and TsaE; experiment: In vitro HPLC assay for t^6A formation, overall; format: biochemical, Escherichia coli; conditions: for Km: read-out: Km, overall reaction, apparent, amino acid as variable substrate; for k cat, overall reaction: named ligand as variable substrate
[2] = target: overall reaction (TsaC, TsaB, TsaD and TsaE) (Escherichia coli, UniProt P05852+P45748); experiment: Inhibition of t6A formation in the full TsaBCDE reaction; format: biochemical; conditions: read-out: IC50 (μM) Overall reaction
Outline: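 Full reaction: 50 mM MOPS pH 7.5, 20 mM NaHCO3, 25 mM KCl, 1 mM ATP, L-Thr (0.6 mM per footnote; 1 mM in text), 10 μM unmodified E. coli tRNALys, 1 μM each TsaB/C/D/E. Variable test compound; ATP-started; 23 °C, 5 min; EDTA quench, G-50 desalting, nuclease P1/alkaline phosphatase digest. Isocratic C18 HPLC quantifies t6A at 260 nm. IC50 from near-initial rates.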

[3] = tested on: EcTsaBDE complex; conditions: read-out: Km for TsaE-catalyzed ATPase activity; cited from earlier work
[4] = target: T1, TsaC (Escherichia coli, UniProt P45748); experiment: TsaC reaction; format: biochemical; conditions: named ligand as variable substrate
T1 sequence (P45748 1-190): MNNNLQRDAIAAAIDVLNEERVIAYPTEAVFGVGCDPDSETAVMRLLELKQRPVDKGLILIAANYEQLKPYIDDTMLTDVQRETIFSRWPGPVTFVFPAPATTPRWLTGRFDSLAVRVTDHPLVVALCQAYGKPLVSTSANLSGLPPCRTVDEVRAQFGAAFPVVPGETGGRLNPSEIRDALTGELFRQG
Outline: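 Enzyme, with the other components and any inhibitor, preincubated 2 min at 23°C, then started with ATP. After 1 min at 23°C, injected directly onto C18 HPLC (isocratic 50 mM potassium phosphate pH 6, 1% acetonitrile). TC-AMP read by UV at 260 nm. […], measured near initial rates.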

[5] = target: EcTsaBDE (Escherichia coli, UniProt P05852); experiment: Isolated second step of t^6A formation; format: biochemical
[6] = tested on: aspartate and ornithine transcarbamoylases; conditions: cited from earlier work
[7] = tested on: Nc1ncnc2c1ncn2[C@@H]1O[C@H](COP(=O)(O)OP(=O)(O)OP(=O)(O)O)[C@@H](O)[C@H]1O; experiment: purified protein, by the assay type; conditions: pH 6.0; 23.0 °C
[8] = tested on: C[C@@H](O)[C@H](N)C(=O)O; experiment: purified protein, by the assay type; conditions: pH 6.0; 23.0 °C
[9] = target: Escherichia coli TsaBD heterodimer, preformed from fluorescently labelled His6-TsaD and unlabelled TsaB (Escherichia coli) (UniProt P05852); experiment: MST
Escherichia coli TsaBD heterodimer, preformed from fluorescently labelled His6-TsaD and unlabelled TsaB (Escherichia coli), sequence (P05852 whole entry, chain 1 of 2): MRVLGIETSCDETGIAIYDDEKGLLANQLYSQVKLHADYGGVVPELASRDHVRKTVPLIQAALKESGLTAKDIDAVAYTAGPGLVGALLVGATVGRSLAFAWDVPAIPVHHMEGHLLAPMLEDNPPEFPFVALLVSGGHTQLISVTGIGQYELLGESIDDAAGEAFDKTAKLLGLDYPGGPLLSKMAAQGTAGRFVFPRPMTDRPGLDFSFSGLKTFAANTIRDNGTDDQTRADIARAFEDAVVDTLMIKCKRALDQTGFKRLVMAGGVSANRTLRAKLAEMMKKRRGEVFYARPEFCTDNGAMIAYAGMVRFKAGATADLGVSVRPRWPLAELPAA
Escherichia coli TsaBD heterodimer, preformed from fluorescently labelled His6-TsaD and unlabelled TsaB (Escherichia coli), sequence (P76256 whole entry, chain 2 of 2, further chain): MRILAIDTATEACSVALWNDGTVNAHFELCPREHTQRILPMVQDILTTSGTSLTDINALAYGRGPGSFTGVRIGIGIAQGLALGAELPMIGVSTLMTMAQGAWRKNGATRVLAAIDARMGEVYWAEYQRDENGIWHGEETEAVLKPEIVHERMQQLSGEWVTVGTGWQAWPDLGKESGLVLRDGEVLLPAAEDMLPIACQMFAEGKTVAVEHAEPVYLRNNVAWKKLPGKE

overall reaction (TsaC, TsaB, TsaD and TsaE), sequence (P76256 whole entry, one chain of several): as the sequence (P76256 whole entry, chain 2 of 2, further chain) above
overall reaction (TsaC, TsaB, TsaD and TsaE), sequence (P05852 whole entry, one chain of several): as the sequence (P05852 whole entry, chain 1 of 2) above
EcTsaBDE, sequence (P05852 whole entry): as the sequence (P05852 whole entry, chain 1 of 2) above
EcTsaBDE, sequence (P76256 whole entry partner): as the sequence (P76256 whole entry, chain 2 of 2, further chain) above

Km [1]: 500 µM
Compound: CCC(O)[C@H](N)C(=O)O (mixture of isomers) [hNV, (±)-3-hydroxynorvaline]

IC50 [2]: 160 ± 20 µM
Compound: Nc1ncnc2c1ncn2[C@@H]1O[C@H](COP(=O)(O)OP(=O)(O)O)[C@@H](O)[C@H]1O [5′-ADP, adenosine 5'-diphosphate]

IC50 [2]: 113 ± 10 µM
Compound: Nc1ncnc2c1ncn2[C@@H]1O[C@H](COP(=O)(O)O)[C@@H](O)[C@H]1O [5′-AMP, adenosine 5'-monophosphate]

K m, TsaC reaction [4]: 130 ± 10 µM
k cat, TsaC reaction [4]: 0.132 ± 0.0033 s⁻¹
fold lower turnover of t^6A formation than ATPase activity [5]: ~80 fold
fold lower Km for t^6A second step than Km for ATPase activity ([5]; 14 μM vs 0.64 mM): 40 fold
Kis, second step with TC-AMP as substrate ([5]; TC-AMP 10 μM, fit to Equation 3): 1.8 mM
Kis (substrate inhibition), TsaBDE reaction ([5]; TC-AMP 10 μM, calculated for observed substrate inhibition): 1800 µM
k cat, TsaBDE reaction ([5]; named ligand as variable substrate): 0.002 ± 0.0017 s⁻¹
Compound: Nc1ncnc2c1ncn2[C@@H]1O[C@H](COP(=O)(O)OP(=O)(O)OP(=O)(O)O)[C@@H](O)[C@H]1O [ATP]
reduction in the Vmax (substrate inhibition) ([1]; at 5 mM ATP): 50%
reduction in the Vmax (substrate inhibition) ([1]; at 10 mM ATP): 90%
Kis (substrate inhibition), overall reaction ([1]; calculated for observed substrate inhibition, fit to Equation 3): 2200 µM
k cat, overall reaction [1]: 0.00667 ± 0.0067 s⁻¹
Km [3]: 640 µM

Compound: NC(=O)OP(=O)(O)O [CP, carbamoyl phosphate]
Km [6]: 4 to 10 µM

Km [1]: 590 ± 90 µM
K m, TsaC reaction [4]: 1770 ± 260 µM
k cat, TsaC reaction [4]: 0.15 ± 0.0067 s⁻¹
Compound: C[C@@H](O)[C@H](N)C(=O)O [L-Thr, L-threonine]
k cat, overall reaction [1]: 0.007 ± 0.00033 s⁻¹

IC50 [2]: 9.3 ± 1.2 µM
Compound: Nc1ncnc2c1ncn2[C@@H]1O[C@H](COP(=O)(O)OC(=O)N[C@@H](CO)C(=O)O)[C@@H](O)[C@H]1O [SC-AMP, serine analog of TC-AMP (L-serylcarbamoyl-adenylate)]

Compound: EcTsaC (Escherichia coli K-12)
Km [7]: 130 ± 10 µM
kcat [7]: 0.132 ± 0.00333 s⁻¹
Km [8]: 1770 ± 260 µM
kcat [8]: 0.15 ± 0.00667 s⁻¹

Kd [9]: 2.2 µM
Compound: Escherichia coli TsaE (from UniProt P0AF67 1-153) (enzyme; other documents disagree on this pair)
